{"source": "ChEMBL document CHEMBL1133254", "about": "“One-pot synthesis and biological evaluation of aspergillamides and analogues” (Bioorg Med Chem Lett, 2000)", "key": {"[1]": {"system": "MCF7", "assay": "Inhibitory concentration against MCF-7 cell line", "assay_type": "functional, cell-based", "details": "Homo sapiens", "how_it_was_run": "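MCF-7 cells maintained in RPMI-1640 with 5% FCS at 37 °C under 5% CO2. Test material came from dilution plates prepared from the one-pot Ugi synthesis plates. Each sample was screened at five concentrations, and an approximate IC50 was estimated from the results.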"}, "[2]": {"system": "HCT-116", "assay": "Cytotoxicity against HCT 116 cell line", "assay_type": "functional, cell-based", "details": "Homo sapiens"}, "[3]": {"system": "MCF7", "assay": "Compound was tested for cytotoxicity against MCF-7 cell line; Active", "assay_type": "functional, cell-based", "details": "Homo sapiens"}, "[4]": {"system": "Bacillus subtilis", "assay": "Compound ( at <100 uM) was tested for growth inhibition against Bacillus subtilis", "assay_type": "functional"}, "[5]": {"system": "Staphylococcus aureus", "assay": "Compound ( at <100 uM) was tested for growth inhibition against Staphylococcus aureus", "assay_type": "functional"}, "[6]": {"system": "Candida albicans", "assay": "Compound ( at <100 uM) was tested for growth inhibition against Candida albicans", "assay_type": "functional"}}, "note": "Calls of active or inactive are those of the source. No cut-off for these calls is given here."}
{"smiles": "CC(=O)N[C@H](CC(C)C)C(=O)N(CCc1c[nH]c2ccccc12)CC(=O)N/C=C\\c1c[nH]c2ccccc12", "values": [{"measurement": "IC50", "setting": "[1]", "result": 49900, "unit": "nM"}]}
{"smiles": "O=C(/C=C/c1c[nH]c2ccccc12)N/C=C/c1c[nH]c2ccccc12", "note": "[CHONDRIAMIDE A]", "values": [{"measurement": "IC50", "setting": "[2]", "result": 16, "unit": "µg/mL"}]}
{"smiles": "CC(=O)NCC(=O)N(CCc1c[nH]c2ccccc12)CC(=O)N/C=C\\c1c[nH]c2cc(OCc3ccccc3)ncc12", "values": [{"measurement": "Cytotoxicity", "setting": "[3]", "result": "Active"}]}
{"smiles": "CC(=O)N[C@H](CC(C)C)C(=O)N(CCCCCO)C1(C(=O)N/C=C\\c2c[nH]c3cc(OCc4ccccc4)ncc23)CCN(Cc2ccccc2)CC1", "values": [{"measurement": "Cytotoxicity", "setting": "[3]", "result": "Active"}]}
{"smiles": "CC(=O)N[C@H](CC(C)C)C(=O)N(CCc1c[nH]c2ccccc12)CC(=O)N/C=C\\c1c[nH]c2cc(OCc3ccccc3)ncc12", "values": [{"measurement": "Inhibition", "setting": "[4]", "result": 100, "unit": "%"}, {"measurement": "Inhibition", "setting": "[5]", "result": 100, "unit": "%"}]}
{"smiles": "CC(=O)NC(CC(C)C)C(=O)N(C)C(Cc1ccccc1)C(=O)N/C=C\\c1c[nH]c2ccccc12", "note": "(stereo unspecified)", "values": [{"measurement": "IC50", "setting": "[2]", "result": 16, "unit": "µg/mL"}]}
{"smiles": "CCC(C)CC(C(=O)N/C=C\\c1c[nH]c2ccccc12)N(C)Cc1ccc(O)cc1", "note": "(stereo unspecified) [ARAGILAMIDE]", "values": [{"measurement": "IC50", "setting": "[2]", "result": 16, "unit": "µg/mL"}]}
{"smiles": "CC(=O)NCC(=O)N(CCc1c[nH]c2ccccc12)CC(=O)N/C=C\\c1c[nH]c2ccccc12", "values": [{"measurement": "IC50", "setting": "[1]", "result": 4100, "unit": "nM"}]}
{"smiles": "CC(=O)N[C@H](CC(C)C)C(=O)N(C)C(Cc1ccccc1)C(=O)N/C=C\\c1c[nH]c2ccccc12", "note": "(stereo partly specified)", "values": [{"measurement": "IC50", "setting": "[1]", "result": 300, "unit": "nM"}]}
{"smiles": "CC(=O)N1CCC[C@@H]1C(=O)N(CCc1c[nH]c2ccccc12)CC(=O)N/C=C\\c1c[nH]c2cc(OCc3ccccc3)ncc12", "values": [{"measurement": "Inhibition", "setting": "[4]", "result": 100, "unit": "%"}, {"measurement": "Inhibition", "setting": "[5]", "result": 100, "unit": "%"}]}
{"smiles": "CC(=O)N[C@H](CC(C)C)C(=O)N1C(C(=O)N/C=C\\c2c[nH]c3cc(OCc4ccccc4)ncc23)CSC1(C)C", "note": "(stereo partly specified)", "values": [{"measurement": "Inhibition", "setting": "[4]", "result": 100, "unit": "%"}, {"measurement": "Cytotoxicity", "setting": "[3]", "result": "Active"}, {"measurement": "Inhibition", "setting": "[5]", "result": 100, "unit": "%"}]}
{"smiles": "CC(=O)NCC(=O)N(CCCCCO)C1(C(=O)N/C=C\\c2c[nH]c3ccccc23)CCN(Cc2ccccc2)CC1", "values": [{"measurement": "Inhibition", "setting": "[6]", "result": 100, "unit": "%"}]}
{"smiles": "CC(=O)NCC(=O)N(CCCCCO)C1(C(=O)N/C=C\\c2c[nH]c3cc(OCc4ccccc4)ncc23)CCN(Cc2ccccc2)CC1", "values": [{"measurement": "Cytotoxicity", "setting": "[3]", "result": "Active"}]}
{"smiles": "CC(=O)N1CCCC1C(=O)N(C)C(Cc1ccccc1)C(=O)N/C=C\\c1c[nH]c2cc(OCc3ccccc3)ncc12", "note": "(stereo unspecified)", "values": [{"measurement": "Cytotoxicity", "setting": "[3]", "result": "Active"}, {"measurement": "IC50", "setting": "[1]", "result": 1900, "unit": "nM"}]}
{"smiles": "CC(=O)N[C@H](CC(C)C)C(=O)N1C(C(=O)N/C=C\\c2c[nH]c3ccccc23)CSC1(C)C", "note": "(stereo partly specified)", "values": [{"measurement": "Inhibition", "setting": "[4]", "result": 100, "unit": "%"}, {"measurement": "Inhibition", "setting": "[5]", "result": 100, "unit": "%"}]}
{"smiles": "CC(=O)NCC(=O)N1C(C(=O)N/C=C\\c2c[nH]c3ccccc23)CSC1(C)C", "note": "(stereo unspecified)", "values": [{"measurement": "Inhibition", "setting": "[6]", "result": 100, "unit": "%"}]}
{"smiles": "CC(=O)NCC(=O)N1C(C(=O)N/C=C\\c2c[nH]c3cc(OCc4ccccc4)ncc23)CSC1(C)C", "note": "(stereo unspecified)", "values": [{"measurement": "Cytotoxicity", "setting": "[3]", "result": "Active"}]}
{"smiles": "CC(=O)N[C@H](CC(C)C)C(=O)N(C)C(Cc1ccccc1)C(=O)N/C=C\\c1c[nH]c2cc(OCc3ccccc3)ncc12", "note": "(stereo partly specified)", "values": [{"measurement": "Inhibition", "setting": "[6]", "result": 100, "unit": "%"}]}
{"smiles": "CC(=O)N1CCC[C@H]1C(=O)N(C1CCCCC1)C1(C(=O)N/C=C\\c2c[nH]c3ccccc23)CCCCC1", "values": [{"measurement": "IC50", "setting": "[1]", "result": 400, "unit": "nM"}]}
{"smiles": "CC(=O)NC(C(=O)N(C)C(C(=O)N/C=C\\c1c(CC=C(C)C)[nH]c2ccccc12)C(C)C)C(C)C", "note": "(stereo unspecified)", "values": [{"measurement": "IC50", "setting": "[2]", "result": 16, "unit": "µg/mL"}]}
